For three compounds, MIC, ED50 and Ka results are on record in ChEMBL document CHEMBL1125337, “Synthesis and antibacterial activity of a series of basic amides of teicoplanin and deglucoteicoplanin with polyamines” (J Med Chem, 1992).

Experiment [1] deals with Staphylococcus epidermidis. Put plainly: Minimum inhibitory concentration against Staphylococcus epidermidis ATCC 12228. Format: functional. Put shortly: (§1)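 MIC (µg/mL) by microbroth dilution in Iso-Sensitest broth; final inoculum 10^4 cfu/mL; 24 h at 37 °C in air.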
The subject of a further experiment is Streptococcus pneumoniae. The experiment is described as follows: Minimum inhibitory concentration against Streptococcus pneumoniae L 44. In kind it is functional. Put shortly: (§2)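 MIC (µg/mL) by microbroth dilution in Todd-Hewitt broth, final inoculum 10^4 cfu/mL, incubated 24 h at 37 °C in air.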
For a further experiment, the system named is Staphylococcus aureus. The experiment is described as follows: Minimum inhibitory concentration against Staphylococcus aureus L 165. Format: functional. Put shortly: as §1
Experiment [2] concerns Streptococcus pyogenes. Put plainly: Efficacy of compound administered subcutaneously against Streptococcus pyogenes L 49 Septicemia in mouse. Format: functional. Conditions: sc. In outline:
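Mice were infected intraperitoneally with about 10^5 Strep. pyogenes L 49 cells, about 100 times the 50% lethal dose. Groups of 5–8 mice were treated once right after challenge, by the route stated in the line. ED50 (mg/kg) was derived from percentage survival at each dose on day 7 (Spearman-Kärber).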

The test system of a further experiment is Proteus vulgaris. The experiment is described as follows: Minimum inhibitory concentration against Proteus vulgaris ATCC 881. In kind it is functional. In outline:
as §1

For another experiment, the system named is Pseudomonas aeruginosa. The experiment is described as follows: Minimum inhibitory concentration against Pseudomonas aeruginosa ATCC 10145. In kind it is functional. In outline: as §1
A short description of experiment [3]: Association constant to Ac2-L-Lys-D-Ala-D-Ala determined at pH 9; Value ranges from 5E4-7.5E4.
Experiment [4] deals with Streptococcus pyogenes. The experiment is described as follows: Minimum inhibitory concentration against Streptococcus pyogenes L 49. Format: functional. Put shortly: as §2
A further experiment concerns Enterococcus faecalis. Put plainly: Minimum inhibitory concentration against Enterococcus faecalis ATCC 7080. Format: functional. In outline: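 Microbroth dilution MIC (µg/mL), final inoculum 10^4 cfu/mL, incubated 24 h at 37 °C in air.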
For experiment [5], the system named is Staphylococcus haemolyticus. The experiment is described as follows: Minimum inhibitory concentration against Staphylococcus haemolyticus L 602. In kind it is functional. Put shortly:
as §1

In another experiment the test system is Escherichia coli. The experiment is described as follows: Minimum inhibitory concentration against Escherichia coli L 47. In kind it is functional. Put shortly:
as §1

In experiment [6] the test system is Streptococcus pyogenes. The experiment is described as follows: Minimum inhibitory concentration of compound was determined against Streptococcus pyogenes L 49 in mouse. Format: functional.

Values after ≈ are worked out from the molar mass of the structure shown.

Broadly, the MIC is the lowest concentration found to suppress growth. Read a high MIC as weaker potency. The term ED50 denotes the midpoint of the dose-response relation. With `NCCCNCCCCNCCCNC(=O)[C@H]1NC(=O)[C@H]2NC(=O)[C@H](NC(=O)[C@@H]3NC(=O)[C@H]4NC(=O)[C@@H](Cc5ccc(c(Cl)c5)Oc5cc3cc(c5O)Oc3ccc(cc3Cl)[C@H]2O)NC(=O)[C@H](N)c2ccc(O)c(c2)Oc2cc(O)cc4c2)c2ccc(O)c(c2)-c2c(O)cc(O)cc21`, the MIC came to 0.063 mg/L (≈ 0.0455 µM) in experiment [1]; 0.125 mg/L (≈ 0.0904 µM) in the experiment with Streptococcus pneumoniae; 0.063 mg/L (≈ 0.0455 µM) with Staphylococcus aureus; 64 mg/L (≈ 46.3 µM) against Proteus vulgaris; 8 mg/L (≈ 5.78 µM) against Pseudomonas aeruginosa; 0.063 mg/L (≈ 0.0455 µM) with Streptococcus pyogenes [4]. Also, the MIC against Enterococcus faecalis came out at 0.125 mg/L (≈ 0.0904 µM); in experiment [5], 0.125 mg/L (≈ 0.0904 µM); in the experiment on Escherichia coli, 2 mg/L (≈ 1.45 µM); against Streptococcus pyogenes [6], 0.06 mg/L (≈ 0.0434 µM). The compound further registered an ED50 in the experiment with Streptococcus pyogenes [2] of 0.41 mg/kg. Besides, in experiment [3], the Ka is 75000 M⁻¹.
As to `NCCCCNCCCNC(=O)[C@H]1NC(=O)[C@H]2NC(=O)[C@H](NC(=O)[C@@H]3NC(=O)[C@H]4NC(=O)[C@@H](Cc5ccc(c(Cl)c5)Oc5cc3cc(c5O)Oc3ccc(cc3Cl)[C@H]2O)NC(=O)[C@H](N)c2ccc(O)c(c2)Oc2cc(O)cc4c2)c2ccc(O)c(c2)-c2c(O)cc(O)cc21`, the MIC in experiment [1] was determined as 0.063 mg/L (≈ 0.0475 µM); in the experiment with Streptococcus pneumoniae, 0.125 mg/L (≈ 0.0943 µM); in the experiment with Staphylococcus aureus, 0.063 mg/L (≈ 0.0475 µM); against Proteus vulgaris, 32 mg/L (≈ 24.1 µM); in the experiment on Pseudomonas aeruginosa, 8 mg/L (≈ 6.03 µM); against Streptococcus pyogenes [4] it was 0.063 mg/L (≈ 0.0475 µM). The MIC against Enterococcus faecalis was 0.125 mg/L (≈ 0.0943 µM); in experiment [5], 0.063 mg/L (≈ 0.0475 µM); with Escherichia coli, 2 mg/L (≈ 1.51 µM); in the experiment on Streptococcus pyogenes [6] it was 0.06 mg/L (≈ 0.0452 µM). The same compound displayed an ED50 with Streptococcus pyogenes [2] of 0.31 mg/kg. This compound came in with a Ka in experiment [3] of 75000 M⁻¹.
Consider `NCCNCCNC(=O)[C@H]1NC(=O)[C@H]2NC(=O)[C@H](NC(=O)[C@@H]3NC(=O)[C@H]4NC(=O)[C@@H](Cc5ccc(c(Cl)c5)Oc5cc3cc(c5O)Oc3ccc(cc3Cl)[C@H]2O)NC(=O)[C@H](N)c2ccc(O)c(c2)Oc2cc(O)cc4c2)c2ccc(O)c(c2)-c2c(O)cc(O)cc21`, for which the MIC in [1] was determined as 0.063 mg/L (≈ 0.0491 µM); against Streptococcus pneumoniae, 0.125 mg/L (≈ 0.0973 µM); against Staphylococcus aureus it was 0.063 mg/L (≈ 0.0491 µM); against Proteus vulgaris it was 64 mg/L (≈ 49.8 µM); against Pseudomonas aeruginosa, 64 mg/L (≈ 49.8 µM); against Streptococcus pyogenes [4], 0.125 mg/L (≈ 0.0973 µM). Besides, the MIC against Enterococcus faecalis was found to be 0.125 mg/L (≈ 0.0973 µM); in experiment [5] it was 0.125 mg/L (≈ 0.0973 µM); against Escherichia coli, 8 mg/L (≈ 6.23 µM). In [3], the Ka worked out at 75000 M⁻¹.
